The subject of data set [1] is Rattus norvegicus. Put plainly: Antipyretic activity in albino rat assessed as yeast-induced pyrexia at 135 mg/kg, po measured at 3 hrs by telethermometer (reference value: 38.11 degC). The data set is classed as functional. In outline:
(§1)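 Male albino rats (170–230 g) given s.c. 2.5 ml 20% aqueous baker's yeast; rectal temperature by telethermometer before and at 18 h (taken as 0 h). Rats with 1–2 °C rise, six per group, dosed orally 30 min later (control 1 ml 0.5% sodium CMC). Temperature recorded hourly to 5 h; temperature index = sum of mean changes from 0 h.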

Data set [2] concerns Rattus norvegicus. Put plainly: Antipyretic activity in albino rat assessed as decrease in yeast-induced pyrexia by measuring temperature index at 135 mg/kg, po measured over 5 hrs by telethermometer (reference value: 1.04 degC). The data set is classed as functional. In outline:
as §1

Data set [3] has as its system Rattus norvegicus. Put plainly: Antipyretic activity in albino rat assessed as yeast-induced pyrexia at 135 mg/kg, po measured at 4 hrs by telethermometer (reference value: 38 degC). The data set is classed as functional. In outline:
as §1

Data set [4] has as its system Rattus norvegicus. Briefly: Antipyretic activity in albino rat assessed as yeast-induced pyrexia at 135 mg/kg, po measured at 5 hrs by telethermometer (reference value: 37.89 degC). It counts as functional. In a few lines: as §1
For data set [5], the system named is Rattus norvegicus. Briefly: Antipyretic activity in albino rat assessed as yeast-induced pyrexia at 135 mg/kg, po measured at 1 hr by telethermometer (reference value: 38.26 degC). The data set is classed as functional. In outline: as §1
The subject of data set [6] is Rattus norvegicus. Put plainly: Antipyretic activity in albino rat assessed as yeast-induced pyrexia at 135 mg/kg, po measured at 2 hrs by telethermometer (reference value: 38.20 degC). It counts as functional. In a few lines: as §1
The test system of data set [7] is Mus musculus. Briefly: Acute toxicity in albino mouse assessed as mortality at 2000 mg/kg, po measured continuously for 3 hrs followed by every 30 mins for next 3 hrs up to 24 hrs. The data set is classed as organism-based. The conditions noted are these: in vivo. Also on record: dose 2000 mg/kg, route oral. In outline:
(§2)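 OECD guideline test. Albino mice of either sex, 20–25 g, six per group, fasted 24 h with water ad libitum. Compounds suspended in 0.5% aqueous sodium CMC and given orally in increasing doses of 10, 20, 100, 200, 1000 and 2000 mg/kg b.w. Animals watched continuously for 3 h for general behavioural, neurological and autonomic profiles, then every 30 min for 3 h, then up to 24 h or until death.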

Data set [8] concerns Rattus norvegicus. Put plainly: Antipyretic activity in albino rat assessed as yeast-induced pyrexia at 10 mg/kg, po measured at 1 hr by telethermometer (reference value: 38.26 degC). It counts as functional. In a few lines: as §1
For data set [9], the system named is Rattus norvegicus. Briefly: Antipyretic activity in albino rat assessed as yeast-induced pyrexia at 10 mg/kg, po measured at 3 hrs by telethermometer (reference value: 38.11 degC). It counts as functional. In outline: as §1
The target of data set [10] is T1, Prostaglandin G/H synthase 1 (Ovis aries) (UniProt P05979).
T1 sequence (whole entry): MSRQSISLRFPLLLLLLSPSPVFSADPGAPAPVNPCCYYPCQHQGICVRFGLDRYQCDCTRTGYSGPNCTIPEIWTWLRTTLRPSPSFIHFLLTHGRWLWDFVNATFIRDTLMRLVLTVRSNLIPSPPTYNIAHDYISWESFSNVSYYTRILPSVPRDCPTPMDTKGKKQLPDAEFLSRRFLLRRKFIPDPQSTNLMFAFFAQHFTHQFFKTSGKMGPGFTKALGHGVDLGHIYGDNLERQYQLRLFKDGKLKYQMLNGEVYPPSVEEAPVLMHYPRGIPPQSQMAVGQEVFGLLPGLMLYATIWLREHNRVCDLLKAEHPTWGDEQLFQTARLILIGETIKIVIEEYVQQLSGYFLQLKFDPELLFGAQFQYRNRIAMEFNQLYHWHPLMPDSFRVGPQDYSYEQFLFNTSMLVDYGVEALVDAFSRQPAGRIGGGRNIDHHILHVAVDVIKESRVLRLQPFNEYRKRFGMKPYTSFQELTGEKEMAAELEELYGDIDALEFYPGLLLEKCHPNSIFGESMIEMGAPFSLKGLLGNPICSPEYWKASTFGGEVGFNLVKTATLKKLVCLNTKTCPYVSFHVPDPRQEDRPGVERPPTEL
Briefly: Inhibition of ovine COX1 peroxidase activity assessed as reduction of PGG2 to PGH2 by measuring oxidized TMPD level at 10 ug/ml by colorimetric assay relative to control.

The subject of data set [11] is Rattus norvegicus. Briefly: Antipyretic activity in albino rat assessed as yeast-induced pyrexia at 10 mg/kg, po measured at 5 hrs by telethermometer (reference value: 37.89 degC). The data set is classed as functional. In outline: as §1
The test system of data set [12] is Rattus norvegicus. Briefly: Acute antiinflammatory activity in albino rat assessed as inhibition of carrageenan-induced paw edema at 10 mg/kg, po administered 1 hr followed by carrageenan challenge measured at 2 hrs by plethysmometric analysis relative to control. The data set is classed as functional. In outline:
(§3)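 Male albino rats (170–220 g), fasted ≥12 h with water, six per group. Oral dosing in 0.5% sodium CMC (control 1 ml vehicle), then 1 h later subplantar 0.05 ml of 1% carrageenan into left hind footpad. […] Mean ± SEM, ANOVA/Dunnett.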
A general note: In the carrageenan paw model, swelling and tenderness develop within hours.

For data set [13], the target named is T2, Prostaglandin G/H synthase 1 (Ovis aries, UniProt P05979).
T2 sequence (P05979 whole entry): T1 sequence (whole entry)
Put plainly: Inhibition of ovine COX1 peroxidase activity assessed as reduction of PGG2 to PGH2 by measuring oxidized TMPD level by colorimetric assay.

Data set [14] deals with Mus musculus. Briefly: Acute toxicity in albino mouse assessed as effect on autonomic profile at 2000 mg/kg, po measured for 3 hrs. It counts as organism-based. More on the design: dose 2000 mg/kg, route oral. The conditions noted are these: in vivo. In a few lines:
as §2

The subject of data set [15] is Mus musculus. Put plainly: Acute toxicity in albino mouse assessed as effect on general behavioral profile at 2000 mg/kg, po measured for 3 hrs. The data set is classed as organism-based. Also on record: dose 2000 mg/kg, route oral. The conditions noted are these: in vivo. In outline: as §2
In data set [16] the test system is Rattus norvegicus. Briefly: Acute antiinflammatory activity in albino rat assessed as inhibition of carrageenan-induced paw edema at 10 mg/kg, po administered 1 hr followed by carrageenan challenge measured at 4 hrs by plethysmometric analysis relative to control. The data set is classed as functional. In outline:
as §3

The test system of data set [17] is Rattus norvegicus. Put plainly: Antipyretic activity in albino rat assessed as yeast-induced pyrexia at 10 mg/kg, po measured at 4 hrs by telethermometer (reference value: 38 degC). It counts as functional. In a few lines: as §1
The subject of data set [18] is Rattus norvegicus. Put plainly: Antipyretic activity in albino rat assessed as decrease in yeast-induced pyrexia by measuring temperature index at 10 mg/kg, po measured over 5 hrs by telethermometer (reference value: 1.04 degC). The data set is classed as functional. In a few lines: as §1
Data set [19] deals with Rattus norvegicus. Put plainly: Ulcerogenic activity in albino rat stress model assessed as ulcer index at 10 mg/kg, po after 7 hrs. More on the design: dose 10 mg/kg, route oral. It counts as toxicity, organism-based. The conditions noted are these: in vivo. In a few lines: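 Albino rats of either sex (170–250 g), six per group, starved 48 h with water, dosed orally 10 mg/kg in sodium CMC; killed 7 h later. Stomach opened along greater curvature and everted; lesions counted in five size classes (pinpoint to >4 mm) to give ulcer index, reported as min–max range.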

Data set [20] has as its system Rattus norvegicus. Put plainly: Antipyretic activity in albino rat assessed as yeast-induced pyrexia at 10 mg/kg, po measured at 2 hrs by telethermometer (reference value: 38.20 degC). It counts as functional. In outline:
as §1

The subject of data set [21] is Mus musculus. Put plainly: Acute toxicity in albino mouse assessed as effect on neurological profile at 2000 mg/kg, po measured for 3 hrs. The conditions noted are these: in vivo. More on the design: dose 2000 mg/kg, route oral. It counts as organism-based. In outline: as §2
The subject of data set [22] is Mus musculus. Put plainly: Analgesic activity in albino mouse assessed as protection against glacial acetic acid-induced writhing at 10 mg/kg, po administered 0.5 hrs followed by glacial acetic acid challenge measured for 15 mins relative to control. It counts as functional. In a few lines: (§4)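 Mice (20–25 g) pre-screened 24 h earlier with i.p. 10 ml/kg 0.6% glacial acetic acid; only responders used. Oral dosing as suspension in 0.5% sodium CMC 30 min before acetic acid challenge. Writhing episodes counted for 15 min; group means versus vehicle control; ANOVA with Dunnett test.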

Data set [23] concerns Rattus norvegicus. Put plainly: Acute antiinflammatory activity in albino rat assessed as inhibition of carrageenan-induced paw edema at 13.5 mg/kg, po administered 1 hr followed by carrageenan challenge measured at 2 hrs by plethysmometric analysis relative to control. It counts as functional. In outline:
as §3

The subject of data set [24] is Rattus norvegicus. Briefly: Acute antiinflammatory activity in albino rat assessed as inhibition of carrageenan-induced paw edema at 13.5 mg/kg, po administered 1 hr followed by carrageenan challenge measured at 4 hrs by plethysmometric analysis relative to control. It counts as functional. In a few lines:
as §3

Data set [25] relates to Mus musculus. Briefly: Analgesic activity in albino mouse assessed as protection against glacial acetic acid-induced writhing at 19.5 mg/kg, po administered 0.5 hrs followed by glacial acetic acid challenge measured for 15 mins relative to control. The data set is classed as functional. In a few lines: as §4
On the technique in general: Writhing tests count abdominal constrictions after an irritant is injected.

Structures are written as SMILES. pIC50: −log10 of the molar value. A value given as a limit tells only on which side of the number the result lay.

For the molecule `CC(=O)Nc1ccc(O)cc1` [ACETAMINOPHEN], the T amounted to 37.6 °C in data set [1]; 6.7 °C in data set [2]; 37.3 °C in data set [3]; 37 °C in data set [4]; 38.4 °C in data set [5]; 38 °C in [6].
For `S=c1oc(Cc2ccccc2Nc2c(Cl)cccc2Cl)nn1CN1CCOCC1`, the Activity entry in [7] is listed as “Non-toxic”; in [14], “Non-toxic”; in data set [15], “Non-toxic”; in data set [21], “Non-toxic”; in data set [22], 77%. Besides, the T amounted to 37.7 °C in data set [8]; 37.13 °C in data set [9]; 37.15 °C in [11]; 37.06 °C in data set [17]; 3.91 °C in [18]; 37.55 °C in [20]. For the same molecule, the inhibition – broadly, the drop in the measured response relative to a control, in per cent – in data set [10] came out at 34.1%. Moreover, the inhibition in vivo (usually the drop in the measured response relative to a control, in per cent) at 10 mg/kg stood at 64.3% in data set [12] and 63.8% in data set [16]. In data set [13], the pIC50 (in general, the negative decadic logarithm of the IC50, by convention in mol/L) is less than 4.30. Further, the UI in [19] was determined as 2.6.
In the case of `O=C(O)Cc1ccccc1Nc1c(Cl)cccc1Cl` [DICLOFENAC], the inhibition in vivo at 13.5 mg/kg was found to be 65.5% in data set [23] and 66.2% in [24]. Besides, the UI in [19] amounted to 5.5. Further, the Activity in [25] is 79.3%.

Source of the values: ChEMBL document CHEMBL3259568 (Bioorg Med Chem, 2014).
